Experimental findings from ChEMBL document CHEMBL2331171, “Anti-malarial activity of new N-acetyl-L-leucyl-L-leucyl-L-norleucinal (ALLN) derivatives against Plasmodium falciparum” (Bioorg Med Chem Lett, 2013) are described below.

Series [1] in a line: Therapeutic index, ratio of CC50 for human HeLa cells to IC50 for Plasmodium falciparum FCR-3. The series is classed as cell-based. Conditions: HeLa cells versus Plasmodium falciparum FCR-3, read-out: Ratio CC50/IC50.
The nature of series [2]: Cytotoxicity against human HeLa cells assessed as growth inhibition after 48 hrs by MTS assay. The series is classed as cell-based.
The next series concerns Plasmodium falciparum. The experiment in a line: Antimalarial activity against Plasmodium falciparum FCR-3 infected in erythrocytes assessed as reduction in parasitemia after 72 hrs by light microscopic analysis. The series is classed as functional, cell-based. The note with it: FCR-3/Gambia. In a few lines:
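P. falciparum FCR3 in erythrocytes exposed to compounds; parasitemia (parasite content of erythrocytes) counted microscopically; concentration giving 50% growth inhibition derived. Mean SD of three independent experiments, each in triplicate.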

Where a SMILES comes first, the peptide text is derived from it. [ ]: non-standard residue; d: D form. Nle = CCCC[C@H](N)C(=O)O

For `CC(C)(C)OC(=O)N[C@H](CCCNC(=O)OCc1ccccc1)C(=O)N[C@H](/C=C/C(=O)N1CCCC1)Cc1ccccc1`, the selectivity ratio in series [1] amounted to 13.4. Also, the 50% cytotoxic concentration (CC50) at 48 h in series [2] is 153 µM. The IC50 in the series with Plasmodium falciparum came out at 11.4 µM.

As for `CNC(=O)/C=C/[C@H](Cc1ccccc1)NC(=O)[C@@H](CCCNC(=O)OCc1ccccc1)NC(=O)OC(C)(C)C`, the selectivity ratio in series [1] was determined as 157. Further, the CC50 at 48 h in series [2] turned out to be 1060 µM. Also, in the series with Plasmodium falciparum, the IC50 was determined as 5 µM.

For `CCNC(=O)/C=C/[C@H](Cc1ccccc1)NC(=O)[C@@H](CCCNC(=O)OCc1ccccc1)NC(=O)OC(C)(C)C`, the cytotoxic concentration (CC50) at 48 h in series [2] is 2000 µM. In addition, in the series on Plasmodium falciparum, the IC50 is more than 100 µM.

Consider `CC(C)NC(=O)/C=C/[C@H](Cc1ccccc1)NC(=O)[C@@H](CCCNC(=O)OCc1ccccc1)NC(=O)OC(C)(C)C`, for which, in series [1], the selectivity ratio was 33.8. Further, the CC50 at 48 h in series [2] was 314 µM. In addition, the IC50 with Plasmodium falciparum came out at 9.29 µM.

Take `CC(C)(C)OC(=O)N[C@H](CCCNC(=O)OCc1ccccc1)C(=O)N[C@H](/C=C/C=C/C(=O)N1CCCC1)Cc1ccccc1`: the CC50 at 48 h in series [2] amounted to 53.1 µM. The half-maximal inhibitory concentration (IC50) with Plasmodium falciparum is more than 100 µM.

Consider `CN(C)C(=O)/C=C/C=C/[C@H](Cc1ccccc1)NC(=O)[C@@H](CCCNC(=O)OCc1ccccc1)NC(=O)OC(C)(C)C`, for which the CC50 at 48 h in series [2] amounted to 117 µM. For the same compound, in the series with Plasmodium falciparum, the IC50 is more than 100 µM.

Regarding `CNC(=O)/C=C/C=C/[C@H](Cc1ccccc1)NC(=O)[C@@H](CCCNC(=O)OCc1ccccc1)NC(=O)OC(C)(C)C`, the selectivity ratio in series [1] came out at 11.9. In addition, the CC50 at 48 h in series [2] came out at 281 µM. Further, the half-inhibitory concentration (IC50) with Plasmodium falciparum came to 23.6 µM.

Take `CC(C)(C)OC(=O)N[C@H](CCCNC(=O)OCc1ccccc1)C(=O)N[C@H](/C=C/C=C/C(=O)N1CCCCC1)Cc1ccccc1`: in series [1], the selectivity ratio is 11.2. Moreover, in series [2], the half-maximal cytotoxic concentration (CC50) at 48 h is 175 µM. For the same compound, the IC50 in the series on Plasmodium falciparum turned out to be 15.7 µM.

Take `CNC(=O)/C=C/[C@H](Cc1ccccc1)NC(=O)[C@@H](CCCNC(=O)OCc1ccccc1)NCc1ccccc1`: in series [1], the selectivity ratio was 16.5. In series [2], the cytotoxic concentration (CC50) at 48 h turned out to be 253 µM. Besides, the half-maximal inhibitory concentration (IC50) with Plasmodium falciparum is 15.3 µM.

Consider `CNC(=O)/C=C/[C@H](Cc1ccccc1)NC(=O)[C@@H](CCCNC(=O)OCc1ccccc1)NCc1cc(OC)cc(OC)c1`, for which the selectivity ratio in series [1] came to 15.8. In addition, the CC50 at 48 h in series [2] came out at 259 µM. Moreover, the IC50 with Plasmodium falciparum was determined as 16.4 µM.

In the case of `CNC(=O)/C=C/[C@H](Cc1ccccc1)NC(=O)[C@@H](CCCNC(=O)OCc1ccccc1)NCc1ccc(OC)cc1`, the selectivity ratio in series [1] was 27.6. For the same compound, the CC50 at 48 h in series [2] was found to be 461 µM. For the same compound, the concentration for half-maximal inhibition (IC50) in the series with Plasmodium falciparum worked out at 16.7 µM.

As for `CNC(=O)/C=C/[C@H](Cc1ccccc1)NC(=O)[C@@H](CCCNC(=O)OCc1ccccc1)NCc1cccc(C)c1`, the selectivity ratio in series [1] was 48.3. For the same compound, the CC50 at 48 h in series [2] was 242 µM. Also, the IC50 in the series with Plasmodium falciparum was 5 µM.

Consider `CNC(=O)/C=C/[C@H](Cc1ccccc1)NC(=O)[C@@H](CCCNC(=O)OCc1ccccc1)NC(C)C`, for which, in series [1], the selectivity ratio came to 10.8. Further, the CC50 at 48 h in series [2] amounted to 611 µM. In the series with Plasmodium falciparum, the 50% inhibitory concentration (IC50) worked out at 56.3 µM.

Turning to `CCCC[C@@H](C=O)NC(=O)[C@H](CC(C)C)NC(=O)[C@H](CC(C)C)NC(C)=O` (Ac-Leu-Leu-[Nle]-aldehyde), in series [1], the selectivity ratio amounted to 39.2. Besides, in series [2], the CC50 at 48 h stood at 25.1 µM. Besides, the IC50 in the series with Plasmodium falciparum was 0.64 µM.
